According to ChEMBL document CHEMBL1153887, “Cyclocondensation reaction of heterocyclic carbonyl compounds. Part XIII: synthesis and cytotoxic activity of some 3,7-diaryl-5-(3,4,5-trimethoxyphenyl)pyrazolo[4,3-e][1,2,4]triazines” (Eur J Med Chem, 2009):

Assays:
[1] = tested on: CCRF-CEM; assay: Cytotoxicity against human CEM cells after 72 hrs by MTT assay; type: cell-based
[2] = tested on: CCRF-CEM; assay: Cytotoxicity against human daunorubicin-resistant CEM cells after 72 hrs by MTT assay; type: cell-based
Summary of the method: (§1)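 Cells seeded at 2500–30,000 cells/well and left 24 h at 37 °C, 5% CO₂, then fourfold dilution series in duplicate for 72 h. MTT for 4 h, formazan dissolved in 10% SDS (pH 5.5), OD read at 540 nm against controls. Mean of three independent experiments.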

[3] = tested on: K562; assay: Cytotoxicity against human K562 cells after 72 hrs by MTT assay; type: functional, cell-based; details: K562, 72 h
[4] = tested on: K562; assay: Cytotoxicity against human paclitaxel-resistant K562 cells after 72 hrs by MTT assay; type: functional, cell-based; details: K562, 72 h; summary of the method: as §1
[5] = tested on: A549; assay: Cytotoxicity against human A549 cells after 72 hrs by MTT assay; type: functional, cell-based; details: A549, 72 h

| SMILES | IC50 [1] | IC50 [2] | IC50 [3] | IC50 [4] | IC50 [5] |
| --- | --- | --- | --- | --- | --- |
| COc1ccc(-n2nc(-c3cc(OC)c(OC)c(OC)c3)c3nc(-c4cc(OC)c(OC)c(OC)c4)nnc32)cc1 | 36.9 µM | 118 µM | 66.2 µM | 161 µM | 75.6 µM |
| COc1ccc(N/N=C(\c2cc(OC)c(OC)c(OC)c2)c2nc(-c3cc(OC)c(OC)c(OC)c3)n[nH]c2=O)cc1 | 5.71 µM | 34.6 µM | 18.7 µM | 8.91 µM | 3.39 µM |
| COc1cccc(N/N=C(\c2cc(OC)c(OC)c(OC)c2)c2nc(-c3cc(OC)c(OC)c(OC)c3)n[nH]c2=O)c1 | 7.83 µM | 140 µM | 112 µM | 22.1 µM | 3.38 µM |
| COc1cccc(-n2nc(-c3cc(OC)c(OC)c(OC)c3)c3nc(-c4cc(OC)c(OC)c(OC)c4)nnc32)c1 | 48.3 µM | 109 µM | 164 µM | 141 µM | 163 µM |
| COc1cc(/C(=N\Nc2ccc(Cl)cc2)c2nc(-c3ccc(Cl)cc3)n[nH]c2=O)cc(OC)c1OC | 7.67 µM | 37.7 µM | 10.2 µM | 12.5 µM | 3.81 µM |
| COc1cc(-c2nn(-c3ccccc3)c3nnc(-c4ccccc4)nc23)cc(OC)c1OC | 109 µM | 108 µM | 169 µM | 216 µM | 86.6 µM |
| COc1ccc(-n2nc(-c3cc(OC)c(OC)c(OC)c3)c3nc(-c4ccccc4)nnc32)cc1 | 117 µM | 100 µM | 84.4 µM | 150 µM | 39 µM |
| COc1ccc(-c2nnc3c(n2)c(-c2cc(OC)c(OC)c(OC)c2)nn3-c2cccc(OC)c2)cc1 | 54.5 µM | 184 µM | 115 µM | 174 µM | 124 µM |
| COc1ccc(-c2nnc3c(n2)c(-c2cc(OC)c(OC)c(OC)c2)nn3-c2ccc(OC)cc2)cc1 | 124 µM | 118 µM | 186 µM | 229 µM | 113 µM |
| COc1cccc(N/N=C(\c2cc(OC)c(OC)c(OC)c2)c2nc(-c3ccccc3)n[nH]c2=O)c1 | 8.6 µM | 19.3 µM | 12.7 µM | 13.7 µM | 8.3 µM |
| COc1cc(/C(=N\Nc2ccccc2)c2nc(-c3ccc(Cl)cc3)n[nH]c2=O)cc(OC)c1OC | 10.8 µM | 37.7 µM | 17.5 µM | 33.1 µM | 22.1 µM |
| COc1cc(Cc2nc(-c3ccccc3)n[nH]c2=O)cc(OC)c1OC | 2.71 µM | 3.21 µM | 1.17 µM | 3.88 µM | 3.46 µM |
| COc1ccc(N/N=C(\c2cc(OC)c(OC)c(OC)c2)c2nc(-c3ccccc3)n[nH]c2=O)cc1 | 4.16 µM | 9.46 µM | 6.27 µM | 11 µM | 3.06 µM |
| COc1cc(/C(=N\Nc2ccc(Cl)cc2)c2nc(-c3ccccc3)n[nH]c2=O)cc(OC)c1OC | 25.1 µM | 46.8 µM | 12 µM | 38.4 µM | 8.55 µM |
| COc1ccc(-c2n[nH]c(=O)c(/C(=N/Nc3ccccc3)c3cc(OC)c(OC)c(OC)c3)n2)cc1 | 9.81 µM | 39.8 µM | 18.4 µM | 31.8 µM | 23.7 µM |
| COc1ccc(-c2n[nH]c(=O)c(/C(=N/Nc3cccc(OC)c3)c3cc(OC)c(OC)c(OC)c3)n2)cc1 | 68.7 µM | 132 µM | 162 µM | 250 µM | 250 µM |
| COc1cc(-c2nn(-c3ccc(Cl)cc3)c3nnc(-c4ccccc4)nc23)cc(OC)c1OC | 150 µM | 156 µM | 250 µM | 173 µM | 57.3 µM |
| COc1ccc(-c2nnc3c(n2)c(-c2cc(OC)c(OC)c(OC)c2)nn3-c2ccccc2OC)cc1 | 105 µM | 119 µM | 178 µM | 155 µM | 6.58 µM |

| SMILES | IC50 [1] | IC50 [2] | IC50 [3] | IC50 [4] | IC50 [5] |
| --- | --- | --- | --- | --- | --- |
| COc1ccc(-c2n[nH]c(=O)c(/C(=N/Nc3ccc(Cl)cc3)c3cc(OC)c(OC)c(OC)c3)n2)cc1 | 20.2 µM | 50.1 µM | 41.3 µM | 238 µM | 18.5 µM |
| COc1ccc(N/N=C(\c2cc(OC)c(OC)c(OC)c2)c2nc(-c3ccc(Cl)cc3)n[nH]c2=O)cc1 | 9.49 µM | 9.16 µM | 7.5 µM | 8.33 µM | 2.34 µM |
| COc1cc(Cc2nc(-c3ccc(Cl)cc3)n[nH]c2=O)cc(OC)c1OC | 12.9 µM | 14.6 µM | 9.63 µM | 24.7 µM | 15.8 µM |
| COc1cc(/C=C(/NC(=O)c2ccccc2)C(=O)NN)cc(OC)c1OC | 124 µM | 121 µM | 162 µM | 162 µM | 164 µM |
| COc1ccc(C(=O)N/C(=C/c2cc(OC)c(OC)c(OC)c2)C(=O)NN)cc1 | 144 µM | 147 µM | 172 µM | 167 µM | 134 µM |
| COc1cc(/C(=N\Nc2ccccc2)c2nc(-c3ccccc3)n[nH]c2=O)cc(OC)c1OC | 10.6 µM | 18.2 µM | 11.5 µM | 19.3 µM | 7.14 µM |
| COc1cc(/C=C(/NC(=O)c2cc(OC)c(OC)c(OC)c2)C(=O)NN)cc(OC)c1OC | 123 µM | 126 µM | 160 µM | 153 µM | 103 µM |
| COc1cc(/C=C(/NC(=O)c2ccc(Cl)cc2)C(=O)NN)cc(OC)c1OC | 134 µM | 130 µM | 166 µM | 174 µM | 161 µM |
| COc1ccc(-c2n[nH]c(=O)c(Cc3cc(OC)c(OC)c(OC)c3)n2)cc1 | 3.15 µM | 13.3 µM | 3.07 µM | 19.9 µM | 9.31 µM |
| COc1ccccc1-n1nc(-c2cc(OC)c(OC)c(OC)c2)c2nc(-c3cc(OC)c(OC)c(OC)c3)nnc21 | 126 µM | 125 µM | 182 µM | 156 µM | 15 µM |
| COc1cc(N/N=C(\c2cc(OC)c(OC)c(OC)c2)c2nc(-c3cc(OC)c(OC)c(OC)c3)n[nH]c2=O)cc(OC)c1OC | 53.8 µM | 158 µM | 94.3 µM | 118 µM | 162 µM |
| COc1cc(Cc2nc(-c3cc(OC)c(OC)c(OC)c3)n[nH]c2=O)cc(OC)c1OC | 38.4 µM | 129 µM | 82.1 µM | 138 µM | 117 µM |
| COc1ccc(-c2n[nH]c(=O)c(/C(=N/Nc3ccccc3OC)c3cc(OC)c(OC)c(OC)c3)n2)cc1 | 54.6 µM | 141 µM | 148 µM | 250 µM | 250 µM |
| COc1cccc(N/N=C(\c2cc(OC)c(OC)c(OC)c2)c2nc(-c3ccc(Cl)cc3)n[nH]c2=O)c1 | 11.5 µM | 133 µM | 41.8 µM | 26.3 µM | 8.32 µM |
| COc1cccc(-n2nc(-c3cc(OC)c(OC)c(OC)c3)c3nc(-c4ccccc4)nnc32)c1 | 8.41 µM | 99.3 µM | 117 µM | 159 µM | 0.61 µM |
| COc1ccc(-c2nnc3c(n2)c(-c2cc(OC)c(OC)c(OC)c2)nn3-c2ccc(Cl)cc2)cc1 | 115 µM | 118 µM | 203 µM | 232 µM | 113 µM |
| COc1ccc(-c2nnc3c(n2)c(-c2cc(OC)c(OC)c(OC)c2)nn3-c2ccccc2)cc1 | 114 µM | 114 µM | 166 µM | 203 µM | 78.8 µM |
